Laboratory results from ChEMBL document CHEMBL3526018, “Metabolites of PPI-2458, a selective, irreversible inhibitor of methionine aminopeptidase-2: structure determination and in vivo activity” (Drug Metab Dispos, 2013).
Calls of active or inactive are those of the source. No cut-off for these calls is given here.

Columns and labels:
[1] = system: Rattus norvegicus; experiment: Inhibition of MetAP2 level in Sprague-Dawley rat whole blood assessed as free enzyme level at 3 mg/kg, po by ELISA; type: functional, organism-based; set-up: dose 3 mg/kg
In short: (§1)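 Male Sprague-Dawley rats (200-225 g, n=3 per group) were dosed once IV at 0.3 mg/kg or PO at 0.3 or 3.0 mg/kg, in 11% HPCD in water. Blood, liver, lung, thymus and pooled non-mesenteric lymph nodes were taken at ~24 h and lysed or homogenized with NP-40. Free MetAP2 was measured by ELISA and expressed as % of vehicle.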

[2] = system: CYP3A5 (Homo sapiens); experiment: Ratio of Vmax to Km for human recombinant CYP3A5 assessed as ((3R,4S,5S,6R)-4-((2R,3R)-3-(((S)-3,3-dimethyloxiran-2-yl)methyl)-2-methyloxiran-2-yl)-5-methoxy-1-oxaspiro[2.5]octan-6-yl ((R)-1-amino-3-methyl-1-oxobutan-2-yl)carbamate) formation; conditions: recombinant enzyme
[3] = system: Rattus norvegicus; experiment: Inhibition of MetAP2 level in Sprague-Dawley rat lymph nodes assessed as free enzyme level at 0.3 mg/kg, iv by ELISA; type: functional, organism-based; set-up: dose 0.3 mg/kg; in short: as §1
[4] = system: Liver microsome; experiment: Metabolic stability in dog liver microsomes assessed as retention time of ((3R,4S,5S,6R)-4-((2R,3R)-3-(((R)-3,3-dimethyloxiran-2-yl)methyl)-2-methyloxiran-2-yl)-5-methoxy-1-oxaspiro[2.5]octan-6-yl ((R)-1-amino-3-methyl-1-oxobutan-2-yl)carbamate) at 5 mM by LC/MS analysis; type: ADME, Canis lupus familiaris; conditions: 5000 µM
[5] = Oral steady-state volume of distribution in non-Hodgkin lymphoma patient at 15 mg, po alternate days for 21 days; type: ADME, organism-based; conditions: human, in vivo, read-out: Vss/F
In short: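 Non-Hodgkin lymphoma patients given oral capsules every other day for 21 days. Plasma sampled predose and at 15, 30 min and 1, 2, 3, 4, 6, 8, 24, 48 h after the first dose. Protein precipitated, extract reconstituted, parent and metabolites quantified by validated LC-MS/MS. CL/F and Vss/F derived from the administered dose.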

[6] = system: CYP3A4 (Homo sapiens); experiment: Activity of human recombinant CYP3A4 assessed as ((3R,4S,5S,6R)-4-((2R,3R)-3-(((R)-3,3-dimethyloxiran-2-yl)methyl)-2-methyloxiran-2-yl)-5-methoxy-1-oxaspiro[2.5]octan-6-yl ((R)-1-amino-3-methyl-1-oxobutan-2-yl)carbamate) formation; conditions: recombinant enzyme
[7] = system: Rattus norvegicus; experiment: Inhibition of MetAP2 level in Sprague-Dawley rat lymph nodes assessed as free enzyme level at 3 mg/kg, po by ELISA; type: functional, organism-based; set-up: dose 3 mg/kg; in short: as §1
[8] = biological target: T1, Cytochrome P450 3A4 (Homo sapiens, UniProt P08684); experiment: Inhibition of CYP3A4 activity in human liver microsomes assessed as dibenzo fluuorescene oxidation up to 40 uM; type: ADME
[9] = system: CYP3A5 (Homo sapiens); experiment: Activity of human recombinant CYP3A5 assessed as ((3R,4S,5S,6R)-5-methoxy-4-((2R,3R)-2-methyl-3-(3-methylbut-2-en-1-yl)oxiran-2-yl)-1-oxaspiro[2.5]octan-6-yl ((R)-1-amino-3-hydroxy-3-methyl-1-oxobutan-2-yl)carbamate) formation per pmol of enzyme
[10] = system: Liver microsome; experiment: Metabolic stability in dog liver microsomes assessed as retention time of ((3R,4S,5S,6R)-5-methoxy-4-((2R,3R)-2-methyl-3-(3-methylbut-2-en-1-yl)oxiran-2-yl)-1-oxaspiro[2.5]octan-6-yl ((R)-1-amino-3-hydroxy-3-methyl-1-oxobutan-2-yl)carbamate) at 5 mM by LC/MS analysis; type: ADME, Canis lupus familiaris; conditions: 5000 µM
[11] = system: Liver microsome; experiment: Metabolic stability in dog liver microsomes assessed as retention time of ((3R,4S,5S,6R)-4-((2R,3R)-3-(((S)-3,3-dimethyloxiran-2-yl)methyl)-2-methyloxiran-2-yl)-5-methoxy-1-oxaspiro[2.5]octan-6-yl ((R)-1-amino-3-methyl-1-oxobutan-2-yl)carbamate) at 5 mM by LC/MS analysis; type: ADME, Canis lupus familiaris; conditions: 5000 µM
[12] = system: CYP3A4 (Homo sapiens); experiment: Ratio of Vmax to Km for human recombinant CYP3A4 assessed as ((3R,4S,5S,6R)-5-methoxy-4-((2R,3R)-2-methyl-3-(3-methylbut-2-en-1-yl)oxiran-2-yl)-1-oxaspiro[2.5]octan-6-yl ((R)-1-amino-3-hydroxy-3-methyl-1-oxobutan-2-yl)carbamate) formation; conditions: recombinant enzyme
[13] = system: Rattus norvegicus; experiment: Inhibition of MetAP2 level in Sprague-Dawley rat liver assessed as free enzyme level at 3 mg/kg, po by ELISA; type: functional, organism-based; set-up: dose 3 mg/kg; in short: as §1
[14] = system: CYP3A4 (Homo sapiens); experiment: Activity of human recombinant CYP3A4 assessed as ((3R,4S,5S,6R)-4-((2R,3R)-3-((E)-4-hydroxy-3-methylbut-2-en-1-yl)-2-methyloxiran-2-yl)-5-methoxy-1-oxaspiro[2.5]octan-6-yl((R)-1-amino-3-methyl-1-oxobutan-2-yl)carbamate) formation; conditions: recombinant enzyme
[15] = Apparent oral clearance in non-Hodgkin lymphoma patient at 15 mg, po alternate days for 21 days; type: ADME, organism-based; conditions: human, in vivo
In short: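 Oral PPI-2458 given every other day to lymphoma patients. Plasma sampled pre-dose and at 15 min, 30 min, 1, 2, 3, 4, 6, 8, 24 and 48 h after the first dose. Parent and metabolites were measured by LC-MS/MS after protein precipitation, evaporation and reconstitution. CL/F was computed only for parent and summed analytes. For metabolites, t1/2 is an apparent first-phase value.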

[16] = system: CYP3A4 (Homo sapiens); experiment: Activity of human recombinant CYP3A4 assessed as ((3R,4S,5S,6R)-5-methoxy-4-((2R,3R)-2-methyl-3-(3-methylbut-2-en-1-yl)oxiran-2-yl)-1-oxaspiro[2.5]octan-6-yl ((R)-1-amino-3-hydroxy-3-methyl-1-oxobutan-2-yl)carbamate) formation per pmol of enzyme
[17] = system: Rattus norvegicus; experiment: Inhibition of MetAP2 level in Sprague-Dawley rat thymus assessed as free enzyme level at 3 mg/kg, po by ELISA; type: functional, organism-based; set-up: dose 3 mg/kg; in short: as §1
[18] = biological target: T1, Cytochrome P450 3A4; experiment: Inhibition of CYP3A4 activity in human liver microsomes using midazolam as a substrate by LC/MS analysis; type: ADME
[19] = system: CYP3A4 (Homo sapiens); experiment: Activity of human recombinant CYP3A4 assessed as ((3R,4S,5S,6R)-4-((2R,3R)-3-(((S)-3,3-dimethyloxiran-2-yl)methyl)-2-methyloxiran-2-yl)-5-methoxy-1-oxaspiro[2.5]octan-6-yl ((R)-1-amino-3-methyl-1-oxobutan-2-yl)carbamate) formation; conditions: recombinant enzyme
[20] = system: Liver; experiment: Metabolic stability in rat liver S9 fraction assessed as retention time of glutathione conjugate at 5 mM by LC/MS analysis; type: ADME, subcellular; conditions: s9, 5000 µM

T1 sequence (P08684 whole entry): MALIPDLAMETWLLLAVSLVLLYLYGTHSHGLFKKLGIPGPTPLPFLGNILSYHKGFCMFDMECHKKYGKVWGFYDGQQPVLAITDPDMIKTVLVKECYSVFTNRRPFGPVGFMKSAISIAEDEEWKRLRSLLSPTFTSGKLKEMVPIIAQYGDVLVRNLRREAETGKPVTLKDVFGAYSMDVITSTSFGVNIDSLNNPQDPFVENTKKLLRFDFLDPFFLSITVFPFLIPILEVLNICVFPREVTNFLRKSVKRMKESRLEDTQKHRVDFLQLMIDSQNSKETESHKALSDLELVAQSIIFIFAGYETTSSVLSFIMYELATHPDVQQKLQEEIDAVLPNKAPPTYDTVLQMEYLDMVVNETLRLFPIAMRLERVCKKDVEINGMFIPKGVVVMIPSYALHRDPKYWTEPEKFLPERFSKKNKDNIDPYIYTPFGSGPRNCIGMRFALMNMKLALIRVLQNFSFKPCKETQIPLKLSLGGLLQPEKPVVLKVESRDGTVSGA

## CO[C@@H]1[C@H](OC(=O)N[C@@H](C(N)=O)C(C)C)CC[C@]2(CO2)[C@H]1[C@@]1(C)O[C@@H]1CC=C(C)C [PPI-2458]
[1]
  inhibition: Active
[2]
  Vmax/Km: 0.09 µL/min
[3]
  inhibition: Active
[4]
  Drug metabolism: metabolite_detected
[5]
  Vd/F: 415 L
[6]
  Km: 17 µM
[7]
  inhibition: Active
[8]
  inhibition (INH): Not Active
[9]
  Vmax: 1.58 pmol/min
[10]
  Drug metabolism: metabolite_detected
[11]
  Drug metabolism: metabolite_detected
[12]
  Vmax/Km: 0.019 µL/min
[13]
  inhibition: Active
[14]
  Km: 15 µM
[15]
  CL/F: 5880 mL/min
[16]
  Vmax: 0.51 pmol/min
[17]
  inhibition: Active
[18]
  Ki: 58 µM
[19]
  Km: 15 µM
[20]
  Retention_time: 20.8 min
